Compound activity from PubChem BioAssay.
Shown are actives, neighbours in structure and some others; about 2.2% of the full set was active somewhere.
GRK2 aptamer HTS = inhibitors of human GRK2 displacing RNA aptamer. P25098. bead flow cytometry, FAM-aptamer displacement from GRK2. inhibition of aptamer binding, % at 10 µM. actives 0.59% (n = 330,000);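 active = inhibition of aptamer binding above 40%, roughly 3 SD of noise, on plates passing a quality check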;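 note: median bead fluorescence of bound FAM aptamer so fluorescent compounds give negative values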
FID counter = counter-screen for HCV NS3 helicase inhibitors: DNA intercalator displacement; DNA fluorescent intercalator displacement, fluorescence; AID 1845; actives 0.17% (n = 290,000); inhibition, % at 7.9 µM; in the data active = inhibition above about 37%;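 note: higher means more ethidium bromide displaced from hairpin DNA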
DAGLB inhibitor = blocks human DAGLB lipase activity. HEK293T DAGLB membrane lysate, EnzChek fluorogenic substrate. inhibition, % at 5.17 µM. actives 0.059% (n = 340,000); in the data active = inhibition above about 34%
Target sequence (Q8NCG7 whole entry, looked up): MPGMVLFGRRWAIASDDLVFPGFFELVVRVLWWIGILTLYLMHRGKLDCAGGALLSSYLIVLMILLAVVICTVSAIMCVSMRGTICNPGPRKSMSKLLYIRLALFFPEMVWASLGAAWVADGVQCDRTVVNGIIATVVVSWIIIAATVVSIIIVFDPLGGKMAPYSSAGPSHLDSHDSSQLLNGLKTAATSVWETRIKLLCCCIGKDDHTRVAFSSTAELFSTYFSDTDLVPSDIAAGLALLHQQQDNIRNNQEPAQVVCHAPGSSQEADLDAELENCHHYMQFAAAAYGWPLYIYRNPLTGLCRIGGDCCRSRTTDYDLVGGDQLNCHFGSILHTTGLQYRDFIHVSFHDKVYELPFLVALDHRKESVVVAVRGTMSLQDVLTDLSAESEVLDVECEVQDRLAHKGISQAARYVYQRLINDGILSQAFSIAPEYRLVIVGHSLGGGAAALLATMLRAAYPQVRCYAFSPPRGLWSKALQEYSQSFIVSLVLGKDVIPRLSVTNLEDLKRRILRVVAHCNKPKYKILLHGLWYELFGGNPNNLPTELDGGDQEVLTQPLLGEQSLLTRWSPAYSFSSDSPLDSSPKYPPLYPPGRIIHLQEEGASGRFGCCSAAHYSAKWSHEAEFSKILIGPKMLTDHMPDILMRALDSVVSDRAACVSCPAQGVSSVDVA
HCV NS3 hel inh = blocks Hepatitis C virus NS3 helicase unwinding; NS3 helicase DNA unwinding, Cy5 molecular beacon fluorescence; inhibition, % at 10.9 µM; actives 0.56% (n = 290,000); AID 1800;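 active = inhibition above the mean of all tested compounds plus 3 SD, set per campaign, cut at about 35% in these data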
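Measured by: Cy5 fluorescence, 0 and 60 min reads / Assay system: NS3 helicase fragment of HCV / Control set: low DMSO, high thioflavine S at 110 µM / Times: 1 h reaction at 25 °C, ATP-initiated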
GPR7 antagonist = human neuropeptides B/W receptor 1 antagonism; P48145; inhibition, % at 4.4 µM; GPR7-expressing cells, fluorescence antagonist assay; actives 1.1% (n = 290,000); in the data active = inhibition above about 16%, passing the limit was not always enough;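 note: cells stimulated with the agonist NPW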
HCV core dimer = HCV core protein dimerization inhibition | AID 1899 | TR-FRET GST/Flag-core106 dimerization, 1536-well | inhibition, % at 5 µM | actives 0.33% (n = 300,000);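 active = inhibition above the mean of all tested compounds plus 3 SD, set per screening campaign, cut at about 45% in these data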
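test system = GST/Flag-tagged HCV core106 proteins | probe or stimulus = Eu donor and XL665 acceptor anti-tag antibodies | times = compound-protein-antibody incubation 4 h at 22.5 °C | signal = TR-FRET, excitation 340 nm, emission 617 and 671 nm | measure = percent inhibition of core106 dimerization signal | controls = wells lacking GST-core106 and wells with excess unlabelled core106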
GRK2 CP1 = confirmation of human GRK2 inhibitors displacing RNA aptamer; shares compounds with GRK2 aptamer HTS; bead-bound GRK2, FAM-aptamer displacement, flow cytometry; aptamer displacement, % at 10 µM; actives 4% (n = 2,000);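 active = aptamer displacement above 40%, near three times the noise of non-fluorescent compounds, on plates passing quality checks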;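 note: negative values mostly reflect intrinsic compound fluorescence rather than true enhancement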
FAM quench CP1 = aptamer fluorescence quenching in GRK2 counter-screen; fluorescence response (% of DMSO), % at 10 µM; shares compounds with GRK2 aptamer HTS; Carboxyfluorescein RNA aptamer on beads, flow cytometry quenching; hits give low values; AID 504580; 2,000 tested, under 10 active;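 active = compounds that quench the bead-bound fluorescent RNA probe, cutting fluorescence to under half of the solvent control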;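 note: counterscreen run without GRK2 so only probe quenching by compound is measured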
GRK2 confirm 2 = human GRK2 inhibition confirmation, cherry pick 2; shares compounds with GRK2 aptamer HTS; bead-bound GRK2, FAM-aptamer displacement, flow cytometry; inhibition of aptamer binding, % at 10 µM; 360 tested, under 10 active;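 active = inhibition of aptamer binding above 40%, about triple the noise seen with nonglowing compounds, on plates passing quality control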;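 note: negative values mostly come from compounds that fluoresce themselves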
FAM quench CP2 = counter-screen for GRK2 binding hits: quenchers of fluorescent RNA aptamer. shares compounds with GRK2 aptamer HTS. carboxyfluorescein RNA aptamer beads, flow cytometry quenching; hits give low values. fluorescence response vs DMSO, % at 10 µM. 360 tested, under 10 active;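 active = response vs DMSO under 50%, meaning signal dropped by over half, treated as fluorescence quencher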;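 note: labelled aptamer on streptavidin beads without GRK2 as a quench counter-screen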
A number is an active result; i = inactive; nt = not tested or not shown.

SMILES	GRK2 aptamer HTS	FID counter	DAGLB inhibitor	HCV NS3 hel inh	GPR7 antagonist	HCV core dimer	GRK2 CP1	FAM quench CP1	others
CC1CCCC(C)N1C(=O)CSc1nc(N)cc(N)n1 (centres undefined)	i	i	i	i	i	i	nt	nt
COc1ccc(OC)c2c1cc(C(=O)N[C@@H](Cc1ccccc1)C(=O)O)n2C	i	i	i	i	i	nt	nt	nt
COc1ccc(NC(=O)CC(C)n2ccnc2)cc1 (centres undefined)	i	i	i	i	i	i	nt	nt
CCOc1ccccc1OCCCC(=O)OCC(=O)Nc1cccc(Cl)c1	81.0	i	i	i	i	i	i	i
Cc1cc(C)cc(C(=O)Nc2cccnc2)c1	82	i	i	i	i	i	i	i
O=C1NN(c2ccccc2)C(=O)/C1=C/c1ccc(-c2ccc(Cl)c(C(=O)O)c2)o1	nt	i	i	i	i	nt	nt	nt
CCCCc1nc2sc3c(c2c(=O)[nH]1)CCC3	58	i	i	i	i	i	i	i
O=C(NC1CC1)c1cccc2c1C(=O)c1ccc(N3CCC(N4CCCCC4)CC3)cc1S2(=O)=O	nt	nt	i	nt	nt	nt	nt	nt
COC(=O)C(C)(C)c1cccnc1C#N	nt	nt	i	nt	nt	nt	nt	nt
CS(=O)(=O)N(CC(=O)Nc1ccccc1-c1ccccc1)c1ccccc1	i	i	i	i	i	i	nt	nt
COc1ccc(C(=O)Nc2ccc(S(=O)(=O)N(C)c3ccccc3)cc2)cc1	i	nt	i	nt	nt	i	nt	nt
Cc1ccc2c(c1)Oc1ccc(NC(=O)CCl)cc1C(=O)N2	41	i	i	i	i	i	i	i
Cc1ccc(CNC(=O)C2CCCN(S(=O)(=O)c3ccc(-n4cnnn4)cc3)C2)cc1 (centres undefined)	i	i	i	i	i	i	i	i
O=C(CCS(=O)(=O)c1ccccc1)Nc1nnc(C(F)(F)F)s1	i	i	i	i	i	i	i	i
NC(CSCc1cccc(Br)c1)C(=O)O (centres undefined)	i	i	i	i	i	i	nt	nt
COc1ccc(-c2cc3cc4c(cc3cn2)OCO4)cc1	41.0	nt	i	nt	nt	nt	nt	nt	GRK2 confirm 2=i;FAM quench CP2=i
CC(=O)N/C(=C\c1ccccc1)C(=O)NCc1ccc2c(c1)OCO2	64.0	i	i	i	i	i	i	i
Cc1cc(N/C=C/C(=O)c2ccc(Br)cc2)no1	77.0	i	i	i	i	i	i	i
O=C(c1ccc([N+](=O)[O-])cc1)N1CCC(Cc2ccccc2)CC1	i	i	i	i	i	i	nt	nt
Cc1[nH]c2ccccc2c1NC(=O)CN1CCN(c2cccc(C(F)(F)F)c2)CC1	74	i	i	i	i	i	i	i
Cc1ccc(NC(=O)c2cccc(Oc3ccc([N+](=O)[O-])cc3)c2)c(C(=O)O)c1	i	i	i	i	i	i	nt	nt
CN(C)c1ccc(-n2cccc2)cc1	i	i	i	i	i	i	nt	nt	GRK2 confirm 2=i;FAM quench CP2=i
Cc1cc(C)c(OCC(=O)N2CCN(c3ncc(C(F)(F)F)cc3Cl)CC2)c(C)c1	80	i	i	i	i	i	nt	nt	GRK2 confirm 2=i;FAM quench CP2=i
O=[N+]([O-])c1cccc2c(S(=O)(=O)N3CCOCC3)cccc12	89	i	i	i	i	i	i	i
Cc1c(N=C2N=C(NC(=O)c3cccs3)c3ccccc32)c(=O)n(-c2ccccc2)n1C	i	i	i	i	i	i	nt	nt
SMILES	GRK2 aptamer HTS	FID counter	DAGLB inhibitor	HCV NS3 hel inh	GPR7 antagonist	HCV core dimer	GRK2 CP1	FAM quench CP1	others
Cc1cc2cc(CNC(=O)c3ccc(Br)o3)ccc2n1C	73.0	nt	i	nt	nt	i	i	i
COC(=O)c1cc(S(=O)(=O)N2CCCCCC2)cn1C	i	i	i	i	i	i	nt	nt
CC(=O)c1ccc(NC(=O)CSc2nnc(NC(=O)c3ccco3)s2)cc1	46	i	i	i	i	i	nt	nt	GRK2 confirm 2=i;FAM quench CP2=i
CC(C)N(CCNC(=O)c1nn(Cc2ccccc2)c(=O)c2ccccc12)C(C)C	i	i	i	i	i	i	nt	nt
COc1cccc(NC(=O)C(C)OC(=O)CCCNC(=O)c2ccc(Cl)cc2)c1 (centres undefined)	i	i	i	i	i	i	nt	nt
COc1ccc(-n2c(C)cc(/C=C3/SC(=S)N(C)C3=O)c2C)cc1	i	i	i	i	i	i	nt	nt
CN(CC(=O)Nc1ccc(S(=O)(=O)N2CCOCC2)cc1)Cc1ccc(F)cc1	i	nt	i	nt	nt	nt	nt	nt
COc1ccc(Cl)cc1-c1nc(SCC(=O)NC(C)C)n[nH]1	46.0	i	i	i	i	i	i	i
COc1ccc(S(=O)(=O)N2CCCCCC2)cc1C(=O)N(C)Cc1ccc(OC)c(OC)c1OC	i	nt	i	nt	nt	i	nt	nt
CCNS(=O)(=O)c1ccc(Br)c(C(=O)OC(C)C(=O)NCC2CCCCC2)c1 (centres undefined)	i	nt	i	nt	nt	nt	nt	nt
O=C(CC1SC(N2CCCCC2)=NC1=O)Nc1cccc(C(=O)NCc2ccccc2)c1 (centres undefined)	i	nt	i	nt	nt	nt	i	i
Cc1ccccc1NC(=O)Cc1nc(COC(=O)c2ccc(S(C)(=O)=O)c([N+](=O)[O-])c2)cs1	i	nt	i	nt	nt	nt	nt	nt
COC(=O)c1noc(C)c1-c1ccnn1C(=O)c1ccc(C)cc1	97	i	i	i	i	i	i	46
CN(C(=O)CCc1nc2ccccc2c(=O)[nH]1)C1CCS(=O)(=O)C1 (centres undefined)	i	nt	i	nt	nt	nt	nt	nt
COc1cccc(NS(=O)(=O)c2c(C)n(C)c(=O)n(C)c2=O)c1	84.0	i	i	i	i	i	i	i
Cc1ccc(CNC(=O)Nc2ccccc2)n1C	i	i	i	i	i	i	nt	nt
Cn1nccc1C(=O)Nc1ccc2c(c1)OCCO2	100.0	i	i	i	i	i	i	i
CCC(=O)Nc1nnc(SCC(=O)Nc2ccc3c(c2)OCCO3)s1	68	i	i	i	i	i	nt	nt	GRK2 confirm 2=i;FAM quench CP2=i
Cc1ccc(-c2noc(CSc3nnc(-c4ccncc4)n3-c3ccc(C)cc3)n2)cc1	99.0	i	i	i	i	i	i	i
COc1ccc(Cl)cc1N(CC(=O)Nc1ccccc1C(=O)NCc1ccco1)S(C)(=O)=O	i	i	i	i	i	i	i	i
